# Data published in ChEMBL document CHEMBL5331111, “Synthetic Biology Facilitates Semisynthetic Development of Type V Glycopeptide Antibiotics Targeting Vancomycin-Resistant Enterococcus” (J Med Chem, 2023).
# Activity calls are given as the source filed them. The calls are words filed in the database; no cut-off is given here.
# Assays:
# [1] = test system: Mycolicibacterium smegmatis; test: Antimycobacterial activity against Mycobacterium smegmatis MC2 155 assessed as inhibition of bacterial growth measured after 2 days by resazurin dye based analysis; type: functional; settings: MC2 155, 48 h, time 2 day
# Procedure, shortened: (§1)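 Strains grown in 7H9 broth with 0.2% glycerol, 10% OADC and 0.05% Tween-80. Inoculum was about 5 × 10^5 CFU/mL, checked by plating on 7H10/OADC agar to be 3–8 × 10^5. Read at 2 days for M. smegmatis and 7 days for M. tuberculosis H37Ra, M. bovis and M. avium. Resazurin 30 μg/mL was then added for one further day. Values are averages of at least two experiments.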
# Enterococcus faecium [2] = test: Antibacterial activity against vancomycin-resistant Enterococcus faecium ATCC 700221 assessed as inhibition of bacterial growth by Mueller-Hinton broth based assay; type: functional
# Enterococcus faecalis = test: Antibacterial activity against vancomycin-resistant Enterococcus faecalis ATCC 51299 assessed as inhibition of bacterial growth by Mueller-Hinton broth based assay; type: functional
# Bacillus subtilis = test: Antibacterial activity against Bacillus subtilis 168 assessed as reduction in bacterial growth by Mueller-Hinton broth based assay; type: functional
# Procedure, shortened: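 Broth MIC by standard procedure in Mueller-Hinton broth, for both B. subtilis 168 and S. aureus ATCC 33591.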
# Enterococcus gallinarum = test: Antibacterial activity against vancomycin-resistant Enterococcus gallinarum ATCC 49573 assessed as inhibition of bacterial growth by Mueller-Hinton broth based assay; type: functional
# Enterococcus faecium [3] = test: Antibacterial activity against Enterococcus faecium WCC 0491 assessed as inhibition of bacterial growth by Mueller-Hinton broth based assay; type: functional
# Enterococcus faecium [4] = test: Antibacterial activity against Enterococcus faecium WCC 0492 assessed as inhibition of bacterial growth by Mueller-Hinton broth based assay; type: functional
# Enterococcus faecium [5] = test: Antibacterial activity against Enterococcus faecium WCC 0495 assessed as inhibition of bacterial growth by Mueller-Hinton broth based assay; type: functional
# Enterococcus faecium [6] = test: Antibacterial activity against Enterococcus faecium WCC 0496 assessed as inhibition of bacterial growth by Mueller-Hinton broth based assay; type: functional
# Enterococcus faecium [7] = test: Antibacterial activity against Enterococcus faecium WCC 0498 assessed as inhibition of bacterial growth by Mueller-Hinton broth based assay; type: functional
# Enterococcus faecium [8] = test: Antibacterial activity against Enterococcus faecium WCC 0499 assessed as inhibition of bacterial growth by Mueller-Hinton broth based assay; type: functional
# Enterococcus faecium [9] = test: Antibacterial activity against Enterococcus faecium WCC 0502 assessed as inhibition of bacterial growth by Mueller-Hinton broth based assay; type: functional
# Enterococcus faecium [10] = test: Antibacterial activity against Enterococcus faecium WCC 0506 assessed as inhibition of bacterial growth by Mueller-Hinton broth based assay; type: functional
# Enterococcus faecium [11] = test: Antibacterial activity against Enterococcus faecium WCC 0516 assessed as inhibition of bacterial growth by Mueller-Hinton broth based assay; type: functional
# Enterococcus faecium [12] = test: Antibacterial activity against Enterococcus faecium WCC 0528 assessed as inhibition of bacterial growth by Mueller-Hinton broth based assay; type: functional
# Enterococcus faecium [13] = test: Antibacterial activity against Enterococcus faecium WCC 0533 assessed as inhibition of bacterial growth by Mueller-Hinton broth based assay; type: functional
# Enterococcus faecium [14] = test: Antibacterial activity against Enterococcus faecium WCC 0534 assessed as inhibition of bacterial growth by Mueller-Hinton broth based assay; type: functional
# Enterococcus faecium [15] = test: Antibacterial activity against Enterococcus faecium WCC 0537 assessed as inhibition of bacterial growth by Mueller-Hinton broth based assay; type: functional
# Enterococcus faecium [16] = test: Antibacterial activity against Enterococcus faecium WCC 0586 assessed as inhibition of bacterial growth by Mueller-Hinton broth based assay; type: functional
# Enterococcus faecium [17] = test: Antibacterial activity against vancomycin-resistant Enterococcus faecium WCC 0541 assessed as inhibition of bacterial growth by Mueller-Hinton broth based assay; type: functional
# Enterococcus faecium [18] = test: Antibacterial activity against Enterococcus faecium WCC 0545 assessed as inhibition of bacterial growth by Mueller-Hinton broth based assay; type: functional
# Enterococcus faecium [19] = test: Antibacterial activity against Enterococcus faecium WCC 0553 assessed as inhibition of bacterial growth by Mueller-Hinton broth based assay; type: functional
# Enterococcus faecium [20] = test: Antibacterial activity against Enterococcus faecium WCC 0558 assessed as inhibition of bacterial growth by Mueller-Hinton broth based assay; type: functional
# Enterococcus faecium [21] = test: Antibacterial activity against Enterococcus faecium WCC 0587 assessed as inhibition of bacterial growth by Mueller-Hinton broth based assay; type: functional
# [22] = test system: Mycolicibacterium fortuitum; test: Antimycobacterial activity against Mycobacterium fortuitum ATCC 6891 assessed as inhibition of bacterial growth measured after 2 days by resazurin dye based analysis; type: functional; settings: ATCC 6891, 48 h, time 2 day
# Procedure, shortened: (§2)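 Cultured in 7H9 with 0.2% glycerol, 10% OADC and 0.05% Tween-80. Inoculum diluted to ~5 × 10^5 CFU/mL and confirmed at 3–8 × 10^5 by plating on 7H10 agar. Growth read at 2 days, then 30 μg/mL resazurin added for one more day. Values averaged from at least two experiments.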
# [23] = test system: Mycobacteroides abscessus; test: Antimycobacterial activity against Mycobacterium abscessus ATCC 19977 assessed as inhibition of bacterial growth measured after 2 days by resazurin dye based analysis; type: functional; settings: ATCC 19977, 48 h, time 2 day; procedure, shortened: as §2
# [24] = test system: Mycobacterium tuberculosis; test: Antimycobacterial activity against Mycobacterium tuberculosis H37Ra assessed as inhibition of bacterial growth measured after 7 days by resazurin dye based analysis; type: functional; settings: 168 h, time 7 day; procedure, shortened: as §1
# [25] = Antimycobacterial activity against Mycobacterium avium subsp. avium ATCC 25291 assessed as inhibition of bacterial growth measured after 7 days by resazurin dye based analysis; type: functional; settings: ATCC 25291, 168 h, time 7 day; procedure, shortened: as §1
# [26] = Cytotoxicity against HEK293 cells assessed as inhibition of cell growth incubated for 48 hrs by Cell-Titer Glo reagent based analysis; type: toxicity; settings: human
# Procedure, shortened: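 HEK293 cells seeded at 7500 cells/well in DMEM with 10% FBS, 2 mM glutamine and pen/strep, and left 18 h at 37 °C under 5% CO2. Compound then added at 1% final DMSO and incubated 48 h. Viability read by CellTiter-Glo luminescence and normalized to DMSO-only wells. Curves fitted by 4PL constrained to 0–1.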
# [27] = Hemolytic activity in human RBC incubated for 1 hr by absorbance based analysis; type: toxicity, cell-based, Erythrocyte; settings: red blood cells (erythrocytes)
# Procedure, shortened: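 Human K2-EDTA blood RBCs washed twice in 150 mM NaCl, resuspended in PBS pH 7.4, then diluted 1:50. Incubated with compound at 1% final DMSO for 1 h at 37 °C and pelleted at 500g for 5 min. Supernatant absorbance read at 540 nm. Controls were DMSO-only and a Triton X-100 dilution series (20% to 0.02%).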
# Enterococcus faecium [28] = test: Antibacterial activity against Vancomycin-resistant Enterococcus faecium ATCC 700221 infected in cyclophosphamide induced neutropenic thigh infection CD-1 mouse model assessed as reduction in weight loss at 100 mg/kg, ip qid measured after 24 hrs post-infection; type: functional, organism-based
# Procedure, shortened: (§3)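 Female CD-1 mice, 6–10 weeks old, made neutropenic with i.p. cyclophosphamide (150 mg/kg day 4, 100 mg/kg day 1). About 1 × 10^6 CFU of E. faecium ATCC 700221, grown in BHI with vancomycin, were injected into each thigh. Dosing was i.p. at 1, 3, 5 and 20 h post-infection, in PEG400/DMSO/H₂O (45/5/50) vehicle, with vehicle controls. Mice were euthanized at 24 h.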
# Enterococcus faecium [29] = test: Antibacterial activity against Vancomycin-resistant Enterococcus faecium ATCC 700221 infected in cyclophosphamide induced neutropenic thigh infection CD-1 mouse model assessed as increase in survival rate at 100 mg/kg, ip qid measured after 24 hrs post-infection; type: functional, organism-based; procedure, shortened: as §3
# Enterococcus faecium [30] = test: Antibacterial activity against Vancomycin-resistant Enterococcus faecium ATCC 700221 infected in cyclophosphamide induced neutropenic thigh infection CD-1 mouse model assessed as reduction in blood bacterial load at 100 mg/kg, ip qid measured after 24 hrs post-infection; type: functional; procedure, shortened: as §3
# [31] = Toxicity in cyclophosphamide induced neutropenic thigh infection CD-1 mouse model infected with Vancomycin-resistant Enterococcus faecium ATCC 700221 assessed as change in thigh weight at 100 mg/kg, ip qid measured after 24 hrs post-infection; type: organism-based; settings: in vivo; procedure, shortened: as §3
# [32] = Toxicity in cyclophosphamide induced neutropenic thigh infection CD-1 mouse model infected with Vancomycin-resistant Enterococcus faecium ATCC 700221 assessed as change in spleen weight at 100 mg/kg, ip qid measured after 24 hrs post-infection; type: organism-based; settings: in vivo; procedure, shortened: as §3
compound,measurement,setting,value
CN(C)CCCNC(=O)[C@@H]1NC(=O)[C@@H]2Cc3ccc(cc3)Oc3cc4cc(c3O)-c3ccc5c(c[nH]c5c3)C[C@@H](NC(=O)C(NC(=O)CCCCCN)c3ccc(O)cc3)C(=O)N[C@H](c3ccc(O)cc3)C(=O)N[C@H]4C(=O)N[C@@H](C(=O)N2C)c2ccc(cc2)Oc2cc1ccc2O (stereo not given in full),MIC,[1],0.5 µg/mL
same,MIC,Enterococcus faecium [2],0.5 µg/mL
same,MIC,Enterococcus faecalis,1 µg/mL
same,MIC,Bacillus subtilis,1 µg/mL
same,MIC,Enterococcus gallinarum,2 µg/mL
same,MIC,Enterococcus faecium [3],1 µg/mL
same,MIC,Enterococcus faecium [4],2 µg/mL
same,MIC,Enterococcus faecium [5],1 µg/mL
same,MIC,Enterococcus faecium [6],1 µg/mL
same,MIC,Enterococcus faecium [7],2 µg/mL
same,MIC,Enterococcus faecium [8],1 µg/mL
same,MIC,Enterococcus faecium [9],1 µg/mL
same,MIC,Enterococcus faecium [10],1 µg/mL
same,MIC,Enterococcus faecium [11],0.5 µg/mL
same,MIC,Enterococcus faecium [12],1 µg/mL
same,MIC,Enterococcus faecium [13],0.5 µg/mL
same,MIC,Enterococcus faecium [14],0.5 µg/mL
same,MIC,Enterococcus faecium [15],2 µg/mL
same,MIC,Enterococcus faecium [16],1 µg/mL
same,MIC,Enterococcus faecium [17],1 µg/mL
same,MIC,Enterococcus faecium [18],2 µg/mL
same,MIC,Enterococcus faecium [19],1 µg/mL
same,MIC,Enterococcus faecium [20],1 µg/mL
same,MIC,Enterococcus faecium [21],1 µg/mL
same,MIC,[22],2 µg/mL
same,MIC,[23],2 µg/mL
same,MIC,[24],32 µg/mL
same,MIC,[25],> 128 µg/mL
same,IC50 at 48 h,[26],> 256 µg/mL
same,IC50 at 1 h,[27],> 256 µg/mL
same,Activity,Enterococcus faecium [28],Active
same,Activity,Enterococcus faecium [29],Active
same,log(activity),Enterococcus faecium [30],3 CFU/g
same,Activity,[31],Non-Toxic
same,Activity,[32],Non-Toxic
